Source: PubChem (several laboratories)
STAT3 inh = IL-6 driven STAT3 reporter inhibitors, primary screen, U3A cells, luciferase, luminescence, MLSCN library; 0.89% of 190,000 active; IL-6 STAT3-luciferase reporter; host cell line lacks STAT1; inhibition, % at 5.5 µM; AID 862, 2007;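 active = inhibition above the mean inhibition across all screened compounds plus 3 SD, cut at about 44% in these data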;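 also: 0% = DMSO only wells and 100% = 100 µM nifuroxazide control wells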
STAT1 blocker = STAT1 signaling inhibitors, primary screen, cell-based, HTS, luciferase reporter; NIH 3T3 STAT1-luciferase reporter, IFN-gamma, luminescence; 0.35% of 200,000 active; inhibition, % at 5.5 µM;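 active = inhibition above a set limit, the mean inhibition across all tested compounds plus 3 SD, cut at about 34% in these data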;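 also: 0% = IFN-gamma with DMSO and 100% = IFN-gamma with 300 µM nifuroxazide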
HSV replic up = enhancers of HSV replication in host cells, fold increase, host cell viability. HSV replication augmentation in cells. maximum fold increase. 0.005% of 220,000 active; in the data active = maximum fold increase above about 1.5; tested in PC3 cells
Cl transport mod = KCC2 cotransporter modulators, thallium flux, primary screen, cell-based, HEK293 KCC2, FluoZin-2 fluorescence, MLSMR; Solute carrier family 12 member 5 (Homo sapiens), Q9H2X9; KCC2 cells, thallium flux FluoZin-2 fluorescence; B-score of Tl+ flux slope (higher = more flux/activation; lower = inhibition) at 10 µM; 2.2% of 190,000 active; AID 1456, 2008;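 active = thallium flux slope and its plate-corrected score both differing from the plate sample mean at a set confidence after two filtering rounds, in either direction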;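 also: slope of fluorescence scaled to starting intensity during 10 to 20 s after thallium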
STAT3 activator = IL-6 driven STAT3 reporter potentiators, primary screen, U3A cells, luciferase, luminescence, MLSCN library; IL-6 STAT3-luciferase reporter; 100% = signal with IL-6 EC80 alone; 0.91% of 190,000 active; activation (% of control), % at 5.6 µM;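 active = activation above the screen-wide mean of compound activation plus 3 SD, cut at about 130% in these data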;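 also: 0% = background luminescence of wells with medium and substrate only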
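Test system: human U3A cells carrying STAT3-luciferase construct; control set: IL-6-only wells as 100% reference; timing: compound pre-incubation 1 h before IL-6, then 6 h stimulation at 37 °C; also added: IL-6 stimulus at 33 ng/mL final; evaluation: % activation versus median of IL-6-stimulated wells; detection: reporter luminescence signal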
STAT1 act = STAT1 signaling activators, primary screen, cell-based, HTS, luciferase reporter. NIH 3T3 STAT1-luciferase reporter, IFN-gamma, luminescence; 100% = IFN-gamma alone, no compound. activation (% of control), % at 5.5 µM. 2.6% of 200,000 active. AID 932, 2007;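 active = activation above the screen-wide mean activation plus 3 SD, cut at about 130% in these data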;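 also: raw ratio to IFN-gamma control signal so 100% means no change and 0% no light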
* hit, by the source's call; i = inactive; . = no result shown. A selection: hits, their analogues and other compounds. The true share with any hit is near 5.5%.

SMILES	STAT3 inh	STAT1 blocker	HSV replic up	Cl transport mod	STAT3 activator	STAT1 act
CC1CN(Cc2ccccc2)c2ccccc2NC1=S (stereo unspecified)	7	-1	i	-0.12	101	101
Cn1c(CC(=O)Nc2ccccc2)c(Sc2ccccc2)c2ccccc21	-36	1	i	0.036	135*	99
Cc1ccc(-n2c([C@@H]3C[C@H]3c3ccccc3)n[nH]c2=S)cc1	0	4	i	1.5	103	96
Nc1ccccc1-c1nnc(-c2ccc(-c3ccccc3)cc2)o1	-14	-31	.	-0.91	110	128
CSc1ccccc1NC(=O)CSCc1ccc(C)cc1	17	0	i	-3.9*	90	100
Cn1c(Oc2ccc(F)cc2F)c(C=O)c2ccccc21	10	3	i	0.23	96	95
Cc1ccc(Cn2ccnc2C(=O)Nc2ccccc2)cc1	-4	-48	i	-0.05	109	142*
O=C(NCC1CCCO1)c1cc(-c2ccccc2)on1 (stereo unspecified)	-6	-43	i	.	108	140*
O=C(CNC(=O)c1ccccc1)OC1CCCCC1	7	-38	i	-0.018	99	135*
Cc1cccc(NC(=S)NCCc2ccccc2)n1	15	2	i	0.19	92	99
O=C(CSC(=S)N1CCN(c2ccccc2)CC1)Nc1nc(-c2ccccc2)c(-c2ccccc2)o1	18	6	i	1.3	86	95
O=C(Nc1cccc([N+](=O)[O-])c1)c1ccc2c(c1)OCCO2	-8	-44	i	-0.029	104	139*
Cc1ccc(-c2c3c([nH]c(=S)c2C#N)CCCC3)o1	8	-4	i	24*	97	104
Cc1sc2nc(SCC(=O)NCCO)n(C)c(=O)c2c1C	-4	0	i	.	105	100
Cc1ccc(C)c(S(=O)(=O)N/N=C/c2ccc(N3CCOCC3)cc2)c1	.	.	i	0.42	.	.
Cc1cccc(C(=O)O/N=C(\N)c2cccc([N+](=O)[O-])c2)c1	3	-33	i	.	107	130*
CC(C)c1ccc(NC(=O)NN2CCOCC2)cc1	1	-53	i	-0.37	107	146*
Sc1oc(-c2ccccc2)cc1C=Nc1ccccc1	-10	-37	i	2.6	109	134*
COc1ccccc1C(=O)NC(=S)Nc1ccc(N2CCCC2)cc1	18	3	i	0.048	87	97
O=C(N/N=C/c1ccc(Br)o1)c1ccc2c(c1)OCCO2	-10	-32	i	-1.3	106	130*
O=C(CSc1ccsc1[N+](=O)[O-])NCCc1ccc(Cl)cc1	0	3	i	.	109	95
Clc1ccc(-c2cc(CSc3ccccc3)on2)cc1	7	-40	i	0.21	99	136*
CC(=O)c1cccc(Nc2nc(-c3cccc([N+](=O)[O-])c3)cs2)c1	7	-46	i	.	102	131*
c1ccc(CCCCNCC2COc3ccccc3O2)cc1 (stereo unspecified)	-14	-3	i	0.096	113	102
O=c1cccc2n1Cc1cc3ccccc3nc1-2	4	-38	i	0.17	94	135*
CCC(=O)Nc1cc(C(=O)O)ccc1Sc1ccc(Cl)cc1	9	0	i	0.34	99	100
c1csc(CNc2ncnc3sccc23)c1	66*	25	i	.	49	77
COc1ccc(Oc2nccc(-c3ccccc3)c2C#N)cc1	18	-32	i	-0.13	87	129*
CC1CCC2C(=O)N(c3ccc(C(=O)NCc4ccccc4)cc3)C(=O)C2C1 (stereo unspecified)	12	-3	i	-1.1	92	103
